Source: PubChem BioAssay (several laboratories)
bCat KO growth: beta-catenin-lacking colon tumor cell growth suppression; HCT116 beta-catenin knockout viability, CellTiter-Glo, 60 h; hits give low values; viability, % at 10 µM; actives 1.5% (n = 140,000); AID 818;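 active means viability at or under a set limit, the compound median less 4 SD, cut at about 6% in these data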
PTEN del growth: growth suppressors of cells with PTEN tumor suppressor deletion. HCT116 PTEN-null viability, CellTiter-Glo, 60 h; hits give low values. viability, % at 10 µM. actives 1.2% (n = 140,000). AID 827;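 active means viability at or below a set limit, 4 SD under the median of all tested compounds, cut at about 3.7% in these data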;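 further: PTEN knockout HCT116 line with beta catenin targeted HCT116 as companion control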
TNAP act hiacc: TNAP (human) activation, high acceptor; purified TNAP, CDP-star luminescence, 1 M DEA, 30 min; hits give high values; 0 = EDTA background, 1 = DMSO-only activity; P05186; 200,000 tested, under 10 active; activation factor at 20 µM; AID 1136;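 active means activation factor at least 2 at 20 µM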
Target sequence (P05186 whole entry, looked up): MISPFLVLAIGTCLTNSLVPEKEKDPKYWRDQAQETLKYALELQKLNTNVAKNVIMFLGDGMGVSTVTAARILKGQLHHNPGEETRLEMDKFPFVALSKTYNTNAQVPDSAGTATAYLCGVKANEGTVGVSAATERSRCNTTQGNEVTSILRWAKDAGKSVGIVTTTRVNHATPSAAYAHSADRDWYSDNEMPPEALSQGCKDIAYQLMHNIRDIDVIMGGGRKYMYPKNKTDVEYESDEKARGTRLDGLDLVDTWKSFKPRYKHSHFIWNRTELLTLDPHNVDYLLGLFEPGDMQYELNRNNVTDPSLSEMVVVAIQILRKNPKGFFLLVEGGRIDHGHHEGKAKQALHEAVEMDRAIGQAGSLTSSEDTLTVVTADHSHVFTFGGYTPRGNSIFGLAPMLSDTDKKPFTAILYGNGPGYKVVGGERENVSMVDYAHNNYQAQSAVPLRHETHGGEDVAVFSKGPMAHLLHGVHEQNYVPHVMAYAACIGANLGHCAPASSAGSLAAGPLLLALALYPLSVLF
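Control set: EDTA negative control, DMSO positive control / Assay system: human TNAP / Quantity: TNAP 1/800 final / Evaluation: TNAP activation factor scaled between EDTA and DMSO control wells / Measured by: luminescent substrate turnover signal / Compound dosing: one dose, 20 µM / Times: 30 min enzyme reaction at room temperature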
Lmaj promast: inhibitors of Leishmania major promastigote growth; Leishmania major promastigotes, resazurin fluorescence viability; inhibition, % at 10 µM; actives 9% (n = 200,000); AID 1063; in the data active means inhibition above about 50%;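 further: promastigotes grown with compound for 44 hours at 28 °C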
TNAP inh noacc: blocks human TNAP activity with no phosphate acceptor present. purified TNAP, CDP-star luminescence, 30 min. actives 0.26% (n = 200,000). P05186. AID 1012. inhibition, % at 20 µM;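 active means tissue-nonspecific alkaline phosphatase inhibition above about 50% at 20 µM in the single-dose screen, limit read from the data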
TNAP inh hiacc: TNAP (human) inhibition, high acceptor | purified TNAP, CDP-star luminescence, 1 M DEA | inhibition, % at 20 µM | actives 0.03% (n = 200,000) | AID 1135;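 active means over 50% inhibition of tissue-nonspecific alkaline phosphatase at 20 µM in the single-dose screen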
L major 1uM: L. major promastigote growth inhibition, 1 uM repeat; shares compounds with Lmaj promast; resazurin fluorescence, 48 h; inhibition, % at 1 µM; actives 13% (n = 1,100); AID 1258;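 active means inhibition above about 50% in both repeat tests, limit read from the data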
A number is an active result. Hits are enriched below; roughly 9.6% of the tested compounds scored in any of these assays.

Cc1ccc(C(O)P(=O)(OC2CCCCC2)OC2CCCCC2)cc1 (stereo not given) was read as bCat KO growth inactive, PTEN del growth inactive, TNAP act hiacc inactive, Lmaj promast 89, TNAP inh noacc inactive, TNAP inh hiacc inactive and L major 1uM inactive.
`Cc1cc(=O)n2c3ccccc3n(CC(O)CN3CCC(C)CC3)c2c1C#N` (stereo not given) gave bCat KO growth inactive, PTEN del growth inactive, TNAP act hiacc inactive, Lmaj promast inactive, TNAP inh noacc inactive and TNAP inh hiacc inactive.
`Cc1ccc(/C=C(\C#N)c2nc3ccccc3[nH]2)s1` gave bCat KO growth inactive, PTEN del growth inactive, TNAP act hiacc inactive, Lmaj promast inactive, TNAP inh noacc inactive and TNAP inh hiacc inactive.
For CCOC(=O)c1sc2ccc(S(=O)(=O)N3CC(C)CC(C)C3)cc2c1N (stereo not given) the results were bCat KO growth inactive, PTEN del growth inactive, TNAP act hiacc inactive, Lmaj promast inactive, TNAP inh noacc inactive and TNAP inh hiacc inactive.
C=CCn1c(SCC(=O)O)nnc1-c1ccc(C(C)(C)C)cc1 was read as bCat KO growth inactive, PTEN del growth inactive, TNAP act hiacc inactive, Lmaj promast inactive, TNAP inh noacc inactive and TNAP inh hiacc inactive.
For Cc1c(O)ccc(/C(Cc2ccc3ccccc3n2)=N\O)c1O the results were bCat KO growth inactive, PTEN del growth inactive, TNAP act hiacc inactive, Lmaj promast 59, TNAP inh noacc inactive, TNAP inh hiacc inactive and L major 1uM inactive.
CCN1C=C(Cc2ccc(OC)cc2)C2=C(C1)C(c1ccc(OC)cc1)C(C#N)=C(N)O2 (stereo not given) was read as bCat KO growth inactive, PTEN del growth inactive, TNAP act hiacc inactive, Lmaj promast 100, TNAP inh noacc inactive, TNAP inh hiacc inactive and L major 1uM inactive.
`CC1=CC(C)(C)N(C(=O)CNC2CCCCC2)c2cc(C)ccc21` gave TNAP act hiacc inactive, Lmaj promast inactive, TNAP inh noacc inactive and TNAP inh hiacc inactive.
For CC(=O)NCCOC(=O)Nc1sc(=S)n(C)c1C the results were bCat KO growth inactive, PTEN del growth inactive, TNAP act hiacc inactive, Lmaj promast inactive, TNAP inh noacc inactive and TNAP inh hiacc inactive.
Screening CC(=O)Nc1ccc(N2CCc3c(C)c(C#N)c4nc5ccccc5n4c32)cc1 returned bCat KO growth inactive, PTEN del growth inactive, TNAP act hiacc inactive, Lmaj promast inactive, TNAP inh noacc inactive and TNAP inh hiacc inactive.
CC/C(=N\NC(=O)c1cc(C)nc2ccccc12)c1ccc(C)s1 was read as bCat KO growth inactive, PTEN del growth inactive, TNAP act hiacc inactive, Lmaj promast inactive, TNAP inh noacc inactive and TNAP inh hiacc inactive.
For CCN1CCCC(OC(=O)c2cc(-c3ccccc3Cl)nc3ccccc23)C1 (stereo not given) the results were TNAP act hiacc inactive, Lmaj promast 78, TNAP inh noacc inactive, TNAP inh hiacc inactive and L major 1uM inactive.
Screening Cc1c2ccccc2nc2c(F)c(NC(C)C)c(F)c(F)c12 returned bCat KO growth inactive, PTEN del growth inactive, TNAP act hiacc inactive, Lmaj promast 50, TNAP inh noacc inactive, TNAP inh hiacc inactive and L major 1uM inactive.
COc1ccc(N/C=C(\C(C)=O)c2ccc(OC)c(OC)c2)cc1OC was read as TNAP act hiacc inactive, Lmaj promast inactive, TNAP inh noacc inactive and TNAP inh hiacc inactive.
`O=[N+]([O-])c1cccc(Cl)c1CSc1ccccn1` gave TNAP act hiacc inactive, Lmaj promast inactive, TNAP inh noacc inactive and TNAP inh hiacc inactive.
For Brc1cccc(-c2n[nH]c(-c3ccccc3)n2)c1 the results were bCat KO growth inactive, PTEN del growth inactive, TNAP act hiacc inactive, Lmaj promast 57, TNAP inh noacc 57, TNAP inh hiacc inactive and L major 1uM inactive.
`C/C(=N\NC(=O)c1c[nH]c2ccccc12)c1ccc(C)o1` gave bCat KO growth inactive, PTEN del growth inactive, TNAP act hiacc inactive, Lmaj promast 53.5, TNAP inh noacc inactive, TNAP inh hiacc inactive and L major 1uM inactive.
`Clc1ccc(OCCn2ccnc2)c(Cl)c1` gave bCat KO growth inactive, PTEN del growth inactive, TNAP act hiacc inactive, Lmaj promast inactive, TNAP inh noacc inactive and TNAP inh hiacc inactive.
For COc1ccc(F)cc1C(=O)C1CCCN(Cc2ccc(Oc3ncccn3)cc2)C1 (stereo not given) the results were TNAP act hiacc inactive, Lmaj promast inactive, TNAP inh noacc inactive and TNAP inh hiacc inactive.
Screening CCCCNCCCOc1cccc(Cl)c1 returned bCat KO growth inactive, PTEN del growth inactive, TNAP act hiacc inactive, Lmaj promast 94, TNAP inh noacc inactive, TNAP inh hiacc inactive and L major 1uM inactive.
Screening CCOC(=O)Nc1ccc2c(c1)N(C(=O)N1CCN(C)CC1)c1ccccc1S2 returned bCat KO growth inactive, PTEN del growth inactive, TNAP act hiacc inactive, Lmaj promast 84, TNAP inh noacc inactive, TNAP inh hiacc inactive and L major 1uM inactive.
`Cn1cc(CN2CCC(CO)CC2)c(-c2ccc(Oc3ccccc3)cc2)n1` gave TNAP act hiacc inactive, Lmaj promast 96.5, TNAP inh noacc inactive, TNAP inh hiacc inactive and L major 1uM 75.4.
Screening COC1=C(N)C(=O)c2nc(-c3nc(C(=O)O)c(C)c(-c4ccc(OC)c(OC)c4O)c3N)ccc2C1=O returned bCat KO growth 2.3, PTEN del growth 2.0, TNAP act hiacc inactive, Lmaj promast 64.9, TNAP inh noacc inactive, TNAP inh hiacc inactive and L major 1uM inactive.
CCOC(=O)N1CCC(NS(=O)(=O)c2cc3c(cc2Cl)NC(=O)CO3)CC1 was read as bCat KO growth 3.9, PTEN del growth inactive, TNAP act hiacc inactive, Lmaj promast 55, TNAP inh noacc inactive, TNAP inh hiacc inactive and L major 1uM inactive.
Screening COc1ccccc1C1CC(c2c(-c3ccccc3)c3cc(Cl)ccc3[nH]c2=O)=NN1S(C)(=O)=O (stereo not given) returned bCat KO growth 2.0, PTEN del growth 1.9, TNAP act hiacc inactive, Lmaj promast 65, TNAP inh noacc inactive, TNAP inh hiacc inactive and L major 1uM inactive.
NC(=O)N/N=C/c1ccc(N2CCOCC2)s1 was read as bCat KO growth inactive, PTEN del growth inactive, TNAP act hiacc inactive, Lmaj promast 60, TNAP inh noacc inactive, TNAP inh hiacc inactive and L major 1uM inactive.
Screening O=C(CCCOc1ccc(Cl)cc1Cl)NNC(=O)c1ccc(NC(=O)c2ccccc2)cc1 returned bCat KO growth inactive, PTEN del growth inactive, TNAP act hiacc inactive, Lmaj promast inactive, TNAP inh noacc inactive and TNAP inh hiacc inactive.
CC(C)CNC(=O)C1CCCN(C(=O)NCc2ccccc2)C1 (stereo not given) was read as TNAP act hiacc inactive, Lmaj promast inactive, TNAP inh noacc inactive and TNAP inh hiacc inactive.
Cc1ccc(-n2ncc3c(=O)n(CC(=O)N4CCN(c5ccccc5)CC4)cnc32)cc1C was read as TNAP act hiacc inactive, Lmaj promast inactive, TNAP inh noacc inactive and TNAP inh hiacc inactive.
